Experimental data: ChEMBL document CHEMBL4257453, “Identification of karanjin isolated from the Indian beech tree as a potent CYP1 enzyme inhibitor with cellular efficacy via screening of a natural product repository” (Medchemcomm, 2018)

What was measured:
Cytochrome P450 1A2 = molecular target: T1, Cytochrome P450 1A2 (Homo sapiens, UniProt P05177); test: Inhibition of human recombinant CYP1A2 expressed in HEK293 cells using 3-cyano-7-ethoxycoumarin substrate preincubated for 30 mins followed by substrate addition and measured after 60 mins by fluorescence assay relative to control; format: ADME, cell-based
T1 sequence (P05177 whole entry): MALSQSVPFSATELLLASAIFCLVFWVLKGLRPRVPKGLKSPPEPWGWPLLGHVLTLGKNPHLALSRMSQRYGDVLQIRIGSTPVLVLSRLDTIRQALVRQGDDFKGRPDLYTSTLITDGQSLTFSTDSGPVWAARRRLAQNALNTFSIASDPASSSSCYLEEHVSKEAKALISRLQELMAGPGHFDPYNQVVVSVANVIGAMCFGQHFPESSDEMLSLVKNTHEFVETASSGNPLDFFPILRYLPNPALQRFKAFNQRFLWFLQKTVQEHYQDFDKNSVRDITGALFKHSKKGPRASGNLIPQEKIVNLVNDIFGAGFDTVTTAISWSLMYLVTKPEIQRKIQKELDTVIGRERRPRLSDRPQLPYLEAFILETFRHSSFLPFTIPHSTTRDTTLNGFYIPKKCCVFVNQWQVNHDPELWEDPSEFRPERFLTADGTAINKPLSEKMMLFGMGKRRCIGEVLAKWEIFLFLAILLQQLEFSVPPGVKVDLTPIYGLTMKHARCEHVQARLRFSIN
Summary of the method: (§1)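 HEK293 cells adapted to suspension and transiently transfected with pcDNA3.1 plasmids carrying the individual CYP; 100×10^3 cells per well in triplicate. […] Fluorogenic substrate is then added at 5 μM and fluorescence read for 60 min.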

CYP2C9 = CYP2C9 (Homo sapiens, UniProt P11712); test: Inhibition of recombinant human CYP2C9 expressed in baker's yeast-derived microsomes (Sacchrosomes) at 10 uM using 3-cyano-7-ethoxycoumarin substrate by EROD assay relative to control; format: ADME; settings: probe 3-cyano-7-ethoxycoumarin
Summary of the method: (§2)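 Yeast microsomes carrying recombinant CYP (Sacchrosomes). […] Substrates per isoform are 7-ethoxyresorufin, 3-cyano-7-ethoxycoumarin, EOMCC or dibenzylfluorescein, read as endpoint fluorescence. Background from compound-only wells without enzyme is subtracted. Independent triplicate runs; α-naphthoflavone positive control.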

Cytochrome P450 2D6 = Cytochrome P450 2D6 (Homo sapiens, UniProt P10635); test: Inhibition of human recombinant CYP2D6 expressed in HEK293 cells using 7-ethoxy-methyloxy-3-cyanocoumarin substrate substrate preincubated for 30 mins followed by substrate addition and measured after 60 mins by fluorescence assay relative to control; format: ADME, cell-based; summary of the method: as §1
Cytochrome P450 2C9 = Cytochrome P450 2C9 (Homo sapiens, UniProt P11712); test: Inhibition of human recombinant CYP2C9 expressed in HEK293 cells using 3-cyano-7-ethoxycoumarin substrate substrate preincubated for 30 mins followed by substrate addition and measured after 60 mins by fluorescence assay relative to control; format: ADME, cell-based; summary of the method: as §1
CYP1B1 = molecular target: T2, CYP1B1 (Homo sapiens, UniProt Q16678); test: Inhibition of recombinant human CYP1B1 expressed in baker's yeast-derived microsomes (Sacchrosomes) at 10 uM using 7-ethoxyresorufin substrate by EROD assay relative to control; format: ADME; settings: probe 7-ethoxyresorufin; summary of the method: as §2
T2 sequence (Q16678 whole entry): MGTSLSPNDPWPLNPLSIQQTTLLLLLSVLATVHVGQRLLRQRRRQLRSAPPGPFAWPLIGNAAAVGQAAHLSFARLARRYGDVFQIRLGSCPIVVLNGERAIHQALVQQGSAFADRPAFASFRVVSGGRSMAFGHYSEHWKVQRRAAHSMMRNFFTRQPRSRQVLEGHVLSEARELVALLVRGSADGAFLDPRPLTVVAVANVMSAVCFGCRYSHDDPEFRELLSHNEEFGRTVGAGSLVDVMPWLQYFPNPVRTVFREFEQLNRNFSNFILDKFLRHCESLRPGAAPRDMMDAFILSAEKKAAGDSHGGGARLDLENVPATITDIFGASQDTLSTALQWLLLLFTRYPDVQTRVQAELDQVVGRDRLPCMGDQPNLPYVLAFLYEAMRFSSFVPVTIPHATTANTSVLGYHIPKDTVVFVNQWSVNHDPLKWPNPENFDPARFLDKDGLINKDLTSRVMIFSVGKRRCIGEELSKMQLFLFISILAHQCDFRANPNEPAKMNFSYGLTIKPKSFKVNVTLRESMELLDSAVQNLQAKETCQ

Cytochrome P450 1B1 = molecular target: T3, Cytochrome P450 1B1 (Homo sapiens, UniProt Q16678); test: Inhibition of human recombinant CYP1B1 expressed in HEK293 cells using 7-ethoxyresorufin substrate substrate preincubated for 30 mins followed by substrate addition and measured after 60 mins by fluorescence assay relative to control; format: ADME, cell-based; summary of the method: as §1
T3 sequence (Q16678 whole entry): T2 sequence (Q16678 whole entry)

Cytochrome P450 2C19 = Cytochrome P450 2C19 (Homo sapiens, UniProt P33261); test: Inhibition of human recombinant CYP2C19 expressed in HEK293 cells using 3-cyano-7-ethoxycoumarin substrate substrate preincubated for 30 mins followed by substrate addition and measured after 60 mins by fluorescence assay relative to control; format: ADME, cell-based; summary of the method: as §1
CYP1A1 = molecular target: T4, CYP1A1 (Homo sapiens, UniProt P04798); test: Inhibition of recombinant human CYP1A1 expressed in baker's yeast-derived microsomes (Sacchrosomes) at 10 uM using 7-ethoxyresorufin substrate by EROD assay relative to control; settings: probe 7-ethoxyresorufin
T4 sequence (P04798 whole entry): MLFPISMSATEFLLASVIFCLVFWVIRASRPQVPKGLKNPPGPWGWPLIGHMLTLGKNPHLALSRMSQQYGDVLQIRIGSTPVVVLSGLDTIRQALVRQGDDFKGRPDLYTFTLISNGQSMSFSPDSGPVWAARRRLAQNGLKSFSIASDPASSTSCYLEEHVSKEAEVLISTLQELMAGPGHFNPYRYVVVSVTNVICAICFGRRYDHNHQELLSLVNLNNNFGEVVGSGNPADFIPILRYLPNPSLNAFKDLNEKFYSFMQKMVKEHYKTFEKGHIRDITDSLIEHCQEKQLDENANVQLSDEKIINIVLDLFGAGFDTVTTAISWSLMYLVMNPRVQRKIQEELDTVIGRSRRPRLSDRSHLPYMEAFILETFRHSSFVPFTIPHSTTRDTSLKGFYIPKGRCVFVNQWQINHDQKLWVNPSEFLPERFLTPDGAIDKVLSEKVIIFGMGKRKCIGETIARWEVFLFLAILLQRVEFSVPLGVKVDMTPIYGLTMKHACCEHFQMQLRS
Summary of the method: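 Yeast microsomes carrying recombinant CYP (Sacchrosomes). Substrates per isoform are 7-ethoxyresorufin, 3-cyano-7-ethoxycoumarin, EOMCC or dibenzylfluorescein, read as endpoint fluorescence. Background from compound-only wells without enzyme is subtracted. Independent triplicate runs; α-naphthoflavone positive control.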

CYP3A4 = CYP3A4 (Homo sapiens, UniProt P08684); test: Inhibition of recombinant human CYP3A4 expressed in baker's yeast-derived microsomes (Sacchrosomes) at 10 uM using dibenzylfluorescein substrate by EROD assay relative to control; format: ADME; settings: probe dibenzylfluorescein; summary of the method: as §2
Cytochrome P450 3A4 = Cytochrome P450 3A4 (Homo sapiens, UniProt P08684); test: Inhibition of human recombinant CYP3A4 expressed in HEK293 cells using dibenzylfluorescein substrate substrate preincubated for 30 mins followed by substrate addition and measured after 60 mins by fluorescence assay relative to control; format: ADME, cell-based
Summary of the method: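 HEK293 cells adapted to suspension and transiently transfected with pcDNA3.1 plasmids carrying the individual CYP; 100×10^3 cells per well in triplicate. Fluorogenic substrate is then added at 5 μM and fluorescence read for 60 min.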

Chain of Cytochrome P450 2C9 (P11712 whole entry): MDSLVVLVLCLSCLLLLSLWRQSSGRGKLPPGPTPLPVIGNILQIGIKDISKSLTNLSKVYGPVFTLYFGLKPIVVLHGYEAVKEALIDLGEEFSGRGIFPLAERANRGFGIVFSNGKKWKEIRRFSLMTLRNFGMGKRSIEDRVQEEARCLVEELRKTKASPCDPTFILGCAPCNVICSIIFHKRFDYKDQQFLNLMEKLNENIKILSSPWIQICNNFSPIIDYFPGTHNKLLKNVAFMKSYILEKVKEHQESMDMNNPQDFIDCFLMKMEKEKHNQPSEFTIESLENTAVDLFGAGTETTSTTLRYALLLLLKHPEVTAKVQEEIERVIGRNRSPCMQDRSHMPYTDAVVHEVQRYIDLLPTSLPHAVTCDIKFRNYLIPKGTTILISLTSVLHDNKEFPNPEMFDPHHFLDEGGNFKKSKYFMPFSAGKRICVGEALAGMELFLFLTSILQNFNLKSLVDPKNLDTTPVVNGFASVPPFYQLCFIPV
Chain of CYP2C9 (P11712 whole entry, canonical isoform): as the sequence (P11712 whole entry) above
Chain of Cytochrome P450 3A4 (P08684 whole entry): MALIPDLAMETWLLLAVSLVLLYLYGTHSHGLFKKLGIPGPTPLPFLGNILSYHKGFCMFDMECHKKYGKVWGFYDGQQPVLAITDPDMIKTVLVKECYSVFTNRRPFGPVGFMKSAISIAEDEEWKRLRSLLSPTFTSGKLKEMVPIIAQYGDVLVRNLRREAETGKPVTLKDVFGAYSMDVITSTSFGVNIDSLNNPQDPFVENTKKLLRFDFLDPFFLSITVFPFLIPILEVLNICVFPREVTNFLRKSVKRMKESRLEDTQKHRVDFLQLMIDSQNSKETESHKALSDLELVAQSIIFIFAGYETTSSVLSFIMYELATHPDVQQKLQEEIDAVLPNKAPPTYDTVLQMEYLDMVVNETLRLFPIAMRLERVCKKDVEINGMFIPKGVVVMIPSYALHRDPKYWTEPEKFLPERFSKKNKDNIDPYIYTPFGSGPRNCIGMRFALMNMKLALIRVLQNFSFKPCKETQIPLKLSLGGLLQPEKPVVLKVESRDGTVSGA
Chain of CYP3A4 (P08684 whole entry): as above
Chain of Cytochrome P450 2D6 (P10635 whole entry): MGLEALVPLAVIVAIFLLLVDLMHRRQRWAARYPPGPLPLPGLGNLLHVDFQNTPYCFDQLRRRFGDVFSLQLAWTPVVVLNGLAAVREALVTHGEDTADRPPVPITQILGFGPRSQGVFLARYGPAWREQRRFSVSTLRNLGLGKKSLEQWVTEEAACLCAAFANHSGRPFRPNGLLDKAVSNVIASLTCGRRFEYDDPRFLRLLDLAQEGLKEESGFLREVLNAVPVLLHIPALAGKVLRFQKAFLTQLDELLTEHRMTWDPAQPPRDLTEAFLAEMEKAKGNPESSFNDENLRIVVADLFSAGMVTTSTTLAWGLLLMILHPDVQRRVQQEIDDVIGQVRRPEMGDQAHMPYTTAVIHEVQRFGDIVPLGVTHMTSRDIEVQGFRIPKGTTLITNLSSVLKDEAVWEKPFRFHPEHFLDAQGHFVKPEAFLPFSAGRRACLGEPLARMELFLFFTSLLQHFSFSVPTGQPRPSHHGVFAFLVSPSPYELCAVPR
Chain of Cytochrome P450 2C19 (P33261 whole entry): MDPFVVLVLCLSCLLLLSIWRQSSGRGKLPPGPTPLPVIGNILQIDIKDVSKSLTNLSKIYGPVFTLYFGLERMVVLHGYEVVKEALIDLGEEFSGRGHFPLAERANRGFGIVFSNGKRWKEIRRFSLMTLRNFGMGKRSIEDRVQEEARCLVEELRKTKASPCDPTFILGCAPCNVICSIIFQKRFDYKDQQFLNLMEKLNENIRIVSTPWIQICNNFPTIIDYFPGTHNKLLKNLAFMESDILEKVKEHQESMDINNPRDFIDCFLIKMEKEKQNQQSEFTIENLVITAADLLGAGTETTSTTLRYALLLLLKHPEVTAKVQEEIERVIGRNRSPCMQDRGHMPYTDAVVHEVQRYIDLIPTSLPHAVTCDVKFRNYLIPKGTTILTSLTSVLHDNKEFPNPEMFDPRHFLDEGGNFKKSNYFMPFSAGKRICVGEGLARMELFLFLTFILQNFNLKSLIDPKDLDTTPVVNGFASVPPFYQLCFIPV

SMILES	IC50 (Cytochrome P450 1A2)	Ki (Cytochrome P450 1A2)	inhibition at 10 µM (CYP2C9)	IC50 (Cytochrome P450 2D6)	IC50 (Cytochrome P450 2C9)	inhibition at 10 µM (CYP1B1)	IC50 (Cytochrome P450 1B1)	IC50 (Cytochrome P450 2C19)	inhibition at 10 µM (CYP1A1)	inhibition at 10 µM (CYP3A4)	IC50 (Cytochrome P450 3A4)
COc1c2ccoc2cc2oc(=O)ccc12 [BERGAPTEN]	90 nM	60 nM	4%	> 10 µM	> 10 µM	20%	15.3 µM	> 10 µM	68%	3%	> 10 µM
COc1c2ccoc2c(OC)c2oc(=O)ccc12 [ISOPIMPINELLIN]	40 nM	28 nM	0%	> 10 µM	> 10 µM	55%	6.38 µM	> 10 µM	71%	0%	> 10 µM
